Experimental data of several laboratories.
Protocols differ between the studies behind these lines.

Nc1ncn([C@H]2C[C@H](O)[C@@H](CO)O2)c(=O)n1 — Tmax (female C57BL/6 mouse, plasma; oral, 0.4 mg/kg): 4.98 min
Cc1cc2sc(N)nc2c2cccnc12 — Tmax (female BALB/c mouse, plasma; intraperitoneal, 30 mg/kg, single dose): 15 min
C=CS(=O)(=O)c1ccc(Nc2nc(OCC3CCCCC3)c3nc[nH]c3n2)cc1 — Tmax (male BALB/c mouse, plasma; intraperitoneal, 20 mg/kg, single dose): 4.8 min
CCOc1ccc(N(C)S(=O)(=O)c2cc(Cl)sc2C(=O)Nc2cc(Cl)cc(C(=O)O)c2)cc1OC — Tmax (male C57BL/6 mouse, plasma; intraperitoneal, 10 mg/kg): 15 min
COc1cc2c(NC3CCN(CCCC(=O)NCCCCCCCCCCCC(=O)N[C@H](C(=O)N4C[C@H](O)C[C@H]4C(=O)NCc4ccc(-c5scnc5C)cc4)C(C)(C)C)CC3)nc(N3CCC(F)(F)CC3)nc2cc1OCCCN1CCCC1 — Tmax (male C57BL/6 mouse, plasma; intraperitoneal, 50 mg/kg, single dose): 30 min
C[C@@H](NCCCc1cccc(C(F)(F)F)c1)c1cccc2ccccc12 — Tmax (male CD-1 mouse, plasma; subcutaneous, 3 mg/kg, single dose): 15 min
Cc1c(C(=O)O)ccc2c3n(nc12)[C@@H]1[C@H](C3)N(CC2CC2)[C@@]2(C(=O)Nc3cc(Cl)ccc32)[C@H]1c1cccc(Cl)c1F — Tmax (female mouse, plasma; oral, 5 mg/kg): 282 min
CC(C(=O)Nc1c(F)cccc1F)N1CCN(c2ccccc2)CC1 (centres unmarked) — Tmax (female C57BL/6 mouse, brain; intraperitoneal, 10 mg/kg): 15 min
CC(=O)O[C@@]12CO[C@@H]1C[C@H](O)[C@@]1(C)C(=O)[C@H](O)C3=C(C)[C@@H](OC(=O)[C@H](O)[C@@H](NC(=O)OC(C)(C)C)c4ccccc4)C[C@@](O)([C@@H](OC(=O)c4ccccc4)[C@H]21)C3(C)C — Tmax (male Kunming mouse, liver; oral, 20 mg/kg): 30 min
C[C@@H](N[C@H]1CCN(c2ccc(CC(=O)O)cc2)C1)c1cccc2ccccc12 — Tmax (male CD-1 mouse, plasma; subcutaneous, 3 mg/kg, single dose): 60 min
CCN1CCN(Cc2ccc(NC(=O)c3ccc(C)c(NC(=O)c4cncc(-c5cccs5)c4)c3)cc2C(F)(F)F)CC1 — Tmax (mouse, plasma; intraperitoneal, 20 mg/kg, single dose): 30 min
